The text below walks through data of ChEMBL document CHEMBL1137906, “Microwave assisted synthesis of 2-(4-substituted piperazin-1-yl)-1,8-naphthyridine-3-carbonitrile as a new class of serotonin 5-HT3 receptor antagonists” (Bioorg Med Chem Lett, 2004).

The experiment is described as follows: Antagonism of 2-methyl-5-HT effect on 5-hydroxytryptamine 3 receptor in isolated guinea pig ileum. The class given is functional, tissue-based. The following applies: Cavia porcellus, read-out: pA2 (converted). An outline of the steps: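 Longitudinal muscle-myenteric plexus strip from guinea pig ileum, prepared by a literature method. Equilibrated 30 min at 500 mg resting tension in Tyrode solution, ca. 37°C, constant aeration. Agonist 2-methyl-5-HT added noncumulatively at 15 min intervals; antagonism of its contractile response measured. Values are means of three separate experiments.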
Regarding `N#Cc1cc2cccnc2nc1N1CCN(c2ccccn2)CC1`, the Kb is 126000 nM.
As to `CN1CCN(c2nc3ncccc3cc2C#N)CC1`, the Kb was 39.8 nM.
With `COc1ccc(N2CCN(c3nc4ncccc4cc3C#N)CC2)cc1`, the Kb was 12600 nM.
As for `N#Cc1cc2cccnc2nc1N1CCN(c2ccc([N+](=O)[O-])cc2)CC1`, the Kb was 158000 nM.
For `CCN1CCN(c2nc3ncccc3cc2C#N)CC1`, the Kb was 79.4 nM.
`N#Cc1cc2cccnc2nc1N1CCN(c2ccccc2)CC1`: the Kb is 2000 nM.
The figure for `COc1cccc(N2CCN(c3nc4ncccc4cc3C#N)CC2)c1` is 1000 nM; for `N#Cc1cc2cccnc2nc1N1CCN(Cc2ccccc2)CC1` it is 7940 nM.
Next, `COc1ccccc1N1CCN(c2nc3ncccc3cc2C#N)CC1`: 3980 nM; `C=CCN1CCN(c2nc3ncccc3cc2C#N)CC1`: 6.31 nM.
The figure for `N#Cc1cc2cccnc2nc1N1CCNCC1` is 316 nM; for `Cc1nccn1CC1CCc2c(c3ccccc3n2C)C1=O` (configuration not stated) [ONDANSETRON] it is 126 nM.
